Experimental data reported in PubChem BioAssay.
The source made the active and inactive calls.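 Rule for the calls, unless noted: active = visually confirmed hit in the image check and inhibition above 20%; inconclusive = visually confirmed hit but inhibition not above 20%; inactive = no visual hit in the image check.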

Assays:
[1] = inhibitors of TNFa-induced NFkB p65 translocation, primary screen, imaging, HUVEC, MLSMR starter and 10KST1 sets (AID 438;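 active = inhibition above 20% together with a positive visual image hit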;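 note: compound added about 3h40 before a 20 min TNFalpha stimulation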;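 for inhibition: signal is the nuclear over cytoplasmic p65 intensity ratio per well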); settings: HUVEC TNFa-induced p65 nuclear translocation; cell count: measured here: nuclei count (cytotoxicity indicator), at 2.08 µM; inhibition: at 2 µM, stronger effect = higher value, 0% TNFa-plus-vehicle, 100% no-TNFa wells
[2] = inhibitors of E-selectin induction by TNFa, primary screen, imaging, HUVEC, immunofluorescence, MLSMR starter and 10KST1 sets (AID 487); settings: HUVEC TNFalpha-induced E-selectin immunofluorescence imaging, at 2 µM; inhibition: stronger effect = higher value; nuclei count: measured here: cell number, toxicity;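 for inhibition: signal is fraction of cell area covered by stained E-selectin grains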;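 for nuclei count: 100% = median nuclei count of all wells on the same plate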
[3] = DUSP6 inhibitors restoring Erk phosphorylation by chemical complementation, primary imaging in DUSP6-transfected HeLa (AID 609;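 active = compounds giving at least 50% inhibition in the cell-based MKP-3 phosphatase rescue imaging test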;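 for inhibition: phospho-Erk level distribution per well compared with pooled transfected vehicle control wells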); settings: HeLa MKP-3 transfected, phospho-Erk imaging KS statistic, at 10 µM, cells stimulated with TPA for 15 min
[4] = target: Dual specificity protein phosphatase 6 (Homo sapiens) (UniProt Q16828); assay: as above; settings: HeLa MKP-3 transfected, phospho-Erk imaging KS statistic; at 10 µM; stronger effect = higher value; cells stimulated with TPA for 15 min
Sequence of Dual specificity protein phosphatase 6 (Homo sapiens) (Q16828 whole entry, looked up): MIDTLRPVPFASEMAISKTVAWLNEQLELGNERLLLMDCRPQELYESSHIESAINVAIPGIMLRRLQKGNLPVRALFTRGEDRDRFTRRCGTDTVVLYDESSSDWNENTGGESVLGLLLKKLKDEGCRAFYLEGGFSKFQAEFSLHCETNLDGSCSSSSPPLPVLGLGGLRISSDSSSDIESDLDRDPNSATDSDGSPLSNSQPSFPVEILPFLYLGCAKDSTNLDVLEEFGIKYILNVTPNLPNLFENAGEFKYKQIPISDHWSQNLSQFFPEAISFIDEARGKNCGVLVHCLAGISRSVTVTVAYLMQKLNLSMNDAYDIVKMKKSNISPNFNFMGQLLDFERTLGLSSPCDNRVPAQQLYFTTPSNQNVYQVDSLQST

[5] = target: Voltage-gated potassium channel subunit beta-2 (Rattus norvegicus) (UniProt P62483); assay: KvBeta enzyme negative modulators, primary screen, biochemical, NADPH fluorescence (AID 622;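 active = fluorescence slope higher than the sample average by over 3 SD, cut at about -0.22 in these data, passing the limit was not always enough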;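 note: slope of raw intensity against log time taken from 70 to 1610 s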); settings: recombinant KvBeta, 4-cyanobenzaldehyde reduction, at 10 µM, stronger effect = higher value
Sequence of Voltage-gated potassium channel subunit beta-2 (Rattus norvegicus) (P62483 whole entry, looked up): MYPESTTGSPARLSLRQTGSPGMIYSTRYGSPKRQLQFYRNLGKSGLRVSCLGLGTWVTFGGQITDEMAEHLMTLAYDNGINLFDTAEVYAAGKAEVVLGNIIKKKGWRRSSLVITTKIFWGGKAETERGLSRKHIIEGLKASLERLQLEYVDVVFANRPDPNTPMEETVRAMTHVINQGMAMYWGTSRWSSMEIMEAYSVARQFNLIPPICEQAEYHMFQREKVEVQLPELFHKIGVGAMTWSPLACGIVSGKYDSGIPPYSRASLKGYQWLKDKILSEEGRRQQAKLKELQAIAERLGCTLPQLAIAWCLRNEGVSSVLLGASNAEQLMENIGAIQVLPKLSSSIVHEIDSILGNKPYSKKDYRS

[6] = target: Voltage-gated potassium channel subunit beta-2 (Rattus norvegicus) (UniProt P62483); assay: KvBeta positive modulators, primary screen, biochemical, NADPH fluorescence (AID 623;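 active = NADPH fluorescence slope more negative than the mean of all samples by about 3 SD, 99.7% confidence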;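 note: fluorescence intensity change per second fitted from 20 to 320 s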); settings: Recombinant KvBeta, NADPH fluorescence decrease slope, 10 min; at 10 µM; stronger effect = lower value
[7] = target: Muscarinic acetylcholine receptor M4 (Homo sapiens) (UniProt P08173); assay: compounds altering M4/GIRK thallium flux, either direction, primary screen, M4 allosteric agonist project, cell-based, HEK293 M4/GIRK, BTC-AM (AID 625;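 active = fluorescence slope after compound addition differing from the mean of all tested samples at 99.7% confidence, mostly higher but some lower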;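 note: thallium influx through GIRK channels coupled to M4 in HEK293 cells with BTC-AM dye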); settings: at 10 µM, actives lie on both sides
Sequence of Muscarinic acetylcholine receptor M4 (Homo sapiens) (P08173 whole entry, looked up): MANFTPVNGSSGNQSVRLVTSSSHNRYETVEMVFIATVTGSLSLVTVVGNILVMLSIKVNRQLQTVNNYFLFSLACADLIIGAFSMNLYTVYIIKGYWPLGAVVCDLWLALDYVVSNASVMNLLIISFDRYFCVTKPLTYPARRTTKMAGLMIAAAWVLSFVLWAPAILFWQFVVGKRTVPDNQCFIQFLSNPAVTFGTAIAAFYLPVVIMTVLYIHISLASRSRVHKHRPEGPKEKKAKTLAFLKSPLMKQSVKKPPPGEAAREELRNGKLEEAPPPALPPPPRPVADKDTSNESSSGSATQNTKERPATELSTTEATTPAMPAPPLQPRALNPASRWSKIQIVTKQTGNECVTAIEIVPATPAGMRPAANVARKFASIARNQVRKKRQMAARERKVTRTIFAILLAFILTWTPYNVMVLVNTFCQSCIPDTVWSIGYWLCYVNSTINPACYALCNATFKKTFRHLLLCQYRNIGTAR
Outline: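 Assay system: HEK293 cells with M4 receptor and GIRK channels / Controls: carbachol and DMSO controls / Schedule: 1 h dye loading, 2 min kinetic read / Technique: kinetic fluorescence with BTC-AM dye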

[8] = inhibitors of larval lipid processing in zebrafish, primary screen, whole organism, PED6 fluorescence, gall bladder and intestine (AID 686;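 active = a full or partial loss of lipid-probe fluorescence in the fish gall bladder, intestine or both, judged by eye; inactive = no fluorescence loss, or compound toxic to the fish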;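 note: larvae 5 to 7 days old with five fish per well; signal comes from phospholipase A2 cleavage of quenched PED6 carried via bile; overnight exposure to compound and PED6 before scoring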); settings: Zebrafish larvae PED6 lipid processing, fluorescence scoring; screened at 20 µM (by protocol)
Outline: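 Doses: 20 µM single dose. Test system: live zebrafish larvae aged 5-7 days, whole organism. Quantity: five larvae per well. Measured by: By-eye fluorescence microscopy. Reagent: ingested quenched lipid PED6 at 100 nM. Read-out: visual per-well fluorescence inhibition score. Times: overnight exposure of larvae to compound plus PED6.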

[9] = inhibitors of Chlamydomonas gravitaxis, primary screen, whole organism, Chlamydomonas reinhardtii, WT vs cilia-less mutant, absorbance, 96-well (AID 463189;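 active = inhibition at or above 50% relative to wild type and mutant plate controls; inactive = inhibition below 50%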;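 note: 0% = wild type cc124 cells in DMSO and 100% = ciliumless bld1 mutant cells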); settings: OD600 absorbance, 2 days, at 10 µM, stronger effect = higher value
[10] = measured here: cell density z-score
[11] = measured here: nuclear c-Myc green intensity z-score
[12] = measured here: nuclear pErk red intensity z-score, stronger effect = higher value

| Structure (SMILES) | cell count [1] | inhibition [1] | inhibition [2] | nuclei count [2] [%] | z-score [3, 10] | z-score [3, 11] | z-score [3, 12] | inhibition [4] | fluorescence slope [5] | NADPH fluorescence slope [6] | fluorescence slope [7] | outcome [8] | inhibition [9] |
| --- | --- | --- | --- | --- | --- | --- | --- | --- | --- | --- | --- | --- | --- |
| Cc1c(C)[n+](=O)c2c(n1[O-])CCC2 | 529 | -2% (inactive) | -51.7% (inactive) | 103 | -0.661 | -0.154 | 0.608 | 13.9% (inactive) | -0.343 (inactive) | -2.3e-05 (inactive) | 0.00544 (inactive) | inactive | 38.1% (inactive) |
| COCCn1c(SCc2c(F)cccc2Cl)nc2c1c(=O)[nH]c(=O)n2C | 654 | 3.4% (inactive) | -11.2% (inactive) | 115 | 1.7 | -2.3 | -0.397 | 40.7% (inactive) | -0.44 (inactive) | -5.5e-05 (inactive) | 0.00509 (inactive) | inactive | 15.2% (inactive) |
| COCCNC(=O)C(C#N)c1nc2ccccc2nc1N1CCN(Cc2ccc3c(c2)OCO3)CC1 (stereo unspecified) | 737 | -8.1% (inactive) | 11.8% (inactive) | 172 | -1.49 | 1.08 | 1.16 | -2.09% (inactive) | -0.474 (inactive) | -0.000128 (inactive) | 0.00436 (inactive) | inactive | 4.28% (inactive) |
| COc1cccc(-c2nc(N3CCCCC3C)c3ccccc3n2)c1O (stereo unspecified) | 676 | 1% (inactive) | 32.7% (inactive) | 154 | -0.111 | 1.23 | 0.615 | -5.62% (inactive) | -0.465 (inactive) | -7.5e-05 (inactive) | 0.0038 (inactive) | inactive; toxic | 9.9% (inactive) |
| CC(NC(=O)CSc1nnc(COc2ccccc2)o1)c1ccccc1 (stereo unspecified) | 397 | 1.7% (inactive) | -35.2% (inactive) | 134 | -0.868 | 0.275 | 1.84 | -6.86% (inactive) | -0.453 (inactive) | -0.000143 (inactive) | 0.00476 (inactive) | inactive | 5.02% (inactive) |
| O=S(=O)(c1cccc(-c2csc(-c3ccccc3)n2)c1)N1CCOCC1 | 681 | -6% (inactive) | 21.6% (inactive) | 172 | -0.667 | -0.235 | -0.477 | -2.29% (inactive) | -0.452 (inactive) | -5.8e-05 (inactive) | 0.00515 (inactive) | inactive | 25.2% (inactive) |
| OCCOCCNc1ncnc2c1cnn2-c1ccc(Cl)cc1 | 578 | -11.9% (inactive) | -74.5% (inactive) | 181 | 0.588 | -0.286 | 0.737 | -4.59% (inactive) | -0.308 (inactive) | -2.8e-05 (inactive) | 0.00585 (inactive) | inactive | 26.1% (inactive) |
| c1ccc2c(c1)CCOC2CNCCCN1CCCCC1 (stereo unspecified) | 701 | -5.5% (inactive) | -141% (inactive) | 172 | -0.992 | 1.14 | -0.201 | 1.98% (inactive) | -0.473 (inactive) | -6.5e-05 (inactive) | 0.00496 (inactive) | inactive | -4.57% (inactive) |
| COc1ccc(C2C=C(c3ccc(C)cc3)Nc3ncnn32)cc1 (stereo unspecified) | 538 | 0.8% (inactive) | 22.6% (inactive) | 156 | -1.85 | 1.16 | 0.377 | -3.97% (inactive) | -0.0165 (inactive) | -1.6e-05 (inactive) | 0.00462 (inactive) | inactive | 2.98% (inactive) |
| O=S(=O)(c1cccc2nsnc12)N1CCN(C/C=C/c2ccccc2)CC1 | 680 | 3.2% (inactive) | 16.6% (inactive) | 117 | -0.555 | -0.43 | 0.591 | 1.9e-07% (inactive) | -0.527 (inactive) | -5.7e-05 (inactive) | 0.00411 (inactive) | inactive | 45.8% (inactive) |
| CCOc1ccc(N=C2C(=O)N(CN3CCOCC3)c3ccccc32)cc1 | 653 | -4.3% (inactive) | -371% (inactive) | 156 | 0.894 | -0.754 | -0.416 | 10.1% (inactive) | -0.486 (inactive) | -7.9e-05 (inactive) | 0.00278 (inactive) | inactive | 9.3% (inactive) |
| O=C(C(c1ccccc1)N1CCOCC1)N1CCOCC1 (stereo unspecified) | 733 | -13.6% (inactive) | -25.3% (inactive) | 159 | -0.0327 | 1.84 | -0.87 | -9.53% (inactive) | -0.431 (inactive) | -2.2e-05 (inactive) | 0.00553 (inactive) | inactive | -3.52% (inactive) |
